Granule exo inh: lytic granule exocytosis inhibition; 0.66% of 360,000 active; inhibition, % at 10 µM; TALL-104 LAMP-1 surface exposure, flow cytometry; cells stimulated with thapsigargin and PMA;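 active = inhibition above about 55%, limit read from the data; inconclusive = no clear call, values can overlap the other calls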
MC4R barr agon: human MC4R agonism via beta-arrestin | P32245 | U2OS MC4R beta-arrestin complementation, luminescence; percent of melanotan II response, DMSO zero | activation, % at 8.9 µM | 0.98% of 360,000 active | AID 540308;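 active = activation above a per-plate cutoff, the mean activation of sample wells on that plate plus 3 SD, cut at about 8% in these data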
EBI2 block: antagonists of human EBI2 receptor; P32249; EBI2 beta-arrestin recruitment, luminescence, 7a,25-OHC stimulated; inhibition, % at 5 µM; 0.81% of 360,000 active; in the data active = inhibition above about 38%;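 note: enzyme fragment complementation signal reports receptor beta-arrestin coupling in cells; 0% = agonist plus DMSO wells and 100% = wells without agonist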
Myeloid diff MLP: myeloid differentiation induction | ER-HoxA9 myeloid progenitors, lysozyme-GFP differentiation, flow cytometry | 1% of 360,000 active | calls only at 10 µM;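 active = normalized GFP-positive differentiation at or above the plate's own cutoff, the solvent-only control mean plus 3 SD; inconclusive = no clear call, values can overlap the other calls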;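 note: cells exposed to compound for four days before flow analysis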
MC4R antagonist: human MC4R antagonism in cAMP assay; MC4R-expressing cells, MTII-stimulated cAMP, LANCE TR-FRET; inhibition, % at 6.5 µM; 0.48% of 360,000 active; AID 540295;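 active = inhibition above its plate's cutoff, the mean of tested wells on that plate plus 3 SD, cut at about 29% in these data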;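 note: 0% = Melanotan II alone and 100% = Melanotan II plus saturating MCL0020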
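Material – human MC4R-expressing U2OS cells · Repeats – no replicates · Detection – TR-FRET with Eu-cAMP and labeled anti-cAMP, 671 nm · Times – compound 30 min, challenge 1 h, detection 1 h · Compound – single nominal compound dose of 6.5 µM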
MC4R barr ag: human MC4R beta-arrestin agonism confirmation. shares compounds with MC4R barr agon. U2OS MC4R beta-arrestin recruitment, luminescence; scaled DMSO 0%, Melanotan II 100%. activation, % at 8.9 µM. 31% of 2,400 active;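 active = mean activation across replicates above the hit cutoff set in the earlier primary screen, cut at about 8% in these data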
MOR-DOR barr ag: counter-screen for MC4R agonists: agonists of mu-delta opioid heterodimer; AID 602194; 5.8% of 2,400 active; shares compounds with MC4R barr agon; activation, % at 9.2 µM; U2OS PathHunter beta-arrestin, beta-gal luminescence; percent of deltorphin B response, DMSO zero;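 active = mean activation across replicates exceeds the hit threshold derived in the earlier primary screen, cut at about 18% in these data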;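 note: 100% = deltorphin B at 0.9 µM final and 0% = DMSO alone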
Target sequence (P35372 whole entry, looked up): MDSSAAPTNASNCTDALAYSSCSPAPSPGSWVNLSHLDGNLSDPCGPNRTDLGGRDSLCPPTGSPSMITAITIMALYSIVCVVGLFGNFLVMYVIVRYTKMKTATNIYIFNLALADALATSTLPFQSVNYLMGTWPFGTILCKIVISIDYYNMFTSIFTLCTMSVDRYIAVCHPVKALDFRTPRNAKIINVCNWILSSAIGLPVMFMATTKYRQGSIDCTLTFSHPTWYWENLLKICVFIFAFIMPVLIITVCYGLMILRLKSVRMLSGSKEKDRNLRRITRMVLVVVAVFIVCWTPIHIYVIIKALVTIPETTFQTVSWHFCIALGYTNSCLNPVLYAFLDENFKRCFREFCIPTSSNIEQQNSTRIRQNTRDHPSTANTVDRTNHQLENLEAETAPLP
Target sequence (P41143 whole entry, looked up): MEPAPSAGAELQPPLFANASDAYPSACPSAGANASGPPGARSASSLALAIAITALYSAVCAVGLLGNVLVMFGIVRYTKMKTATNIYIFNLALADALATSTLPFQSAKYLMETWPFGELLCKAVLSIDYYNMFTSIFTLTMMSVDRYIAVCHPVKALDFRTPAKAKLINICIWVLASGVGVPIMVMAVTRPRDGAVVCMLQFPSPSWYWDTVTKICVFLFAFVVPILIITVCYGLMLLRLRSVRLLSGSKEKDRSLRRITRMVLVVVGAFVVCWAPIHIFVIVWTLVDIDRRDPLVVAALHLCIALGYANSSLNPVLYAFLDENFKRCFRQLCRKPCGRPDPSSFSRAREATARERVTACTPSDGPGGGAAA
The depositor's hits bear a star; i = inactive; u = inconclusive; x = no result given. The list is not random: actives were taken first. Their share in the collection is about 3.7%.

SMILES	Granule exo inh	MC4R barr agon	EBI2 block	Myeloid diff MLP	MC4R antagonist	MC4R barr ag	MOR-DOR barr ag
O=C(COC(=O)c1c2c(nc3ccccc13)/C(=C\c1cccs1)CCC2)Nc1ccccc1	2	-3	-18	i	6	x	x
CCOC(=O)Cc1ccc(Nc2nc3cc(-c4sccc4C)sc3c(=O)n2C)cc1	21	14*	19	u	-7	1	4
O=C(NCc1ccncc1)Nc1ccccc1F	6	-2	-11	i	-4	x	x
CCSc1ccc(C(=O)Nc2cccc(C)n2)cc1[N+](=O)[O-]	-2	36*	5	i	4	-2	7
CN(C)C(=O)CCC(=O)N(C)CC1CCCN(CCc2ccc(F)cc2)C1 (centres undefined)	3	-2	1	i	7	x	x
Cc1nn(CC(=O)N2CCOCC2)c(=O)c2nn(-c3ccccc3)c(C)c12	-5	0	-9	i	6	x	x
COc1cccc(CNC(=O)c2ccc(C)c(NC3=NC4CS(=O)(=O)CC4S3)c2)c1 (centres undefined)	-2	0	-6	i	4	x	x
Cc1ccc(CNC(=O)CC[C@H]2O[C@@H](n3cc(C)c(=O)[nH]c3=O)C[C@@H]2O)o1	1	x	0	i	x	x	x
COc1ccc(-c2nn(-c3ccccc3)cc2/C=C/C(=O)OCC(=O)Nc2ccc(C#N)cc2)cc1	-1	10*	25	i	3	-1	4
CC1CC(C)CN(S(=O)(=O)c2ccc(C(=O)Nc3sccc3C(N)=O)cc2)C1 (centres undefined)	0	13*	4	i	5	14*	11
COc1ccccc1CNCC(O)Cn1c2ccccc2c2ccccc21 (centres undefined)	87*	10*	-19	i	3	21*	21*
Cc1ccc(-c2c(C)c(-c3ccc(F)cc3)nc(N)c2C#N)o1	-2	13*	7	i	10	1	10
CN(C)CCN(C(=O)/C=C/c1cccs1)c1nc2ccc(Br)cc2s1	33	31*	9	i	4	12*	6
CC1(C)CC(=O)C(C=Nc2ccc(O)c(N=CC3=C(O)CC(C)(C)CC3=O)c2)=C(O)C1	-1	-2	-3	i	-19	x	x
CC(=O)N1c2ccccc2S(=O)(=O)c2ccccc21	0	1	-4	i	4	x	x
Cc1cc(NC(=O)CN2C(=O)S/C(=C\c3ccccc3)C2=O)no1	-2	26*	-11	i	-3	4	9
Cc1ccc(OC(=O)c2cccc(S(=O)(=O)N3CCCC3)c2)c(-n2nc3ccccc3n2)c1	-3	-1	16	i	18	x	x
O=C(NCCN1CCOCC1)C1CCCN(S(=O)(=O)c2ccc(F)cc2)C1 (centres undefined)	-1	-6	-7	i	4	x	x
O=C(Nc1ccccc1C(=O)Nc1ccncc1)c1cccc([N+](=O)[O-])c1	3	-3	12	i	6	x	x
CCc1ccc(-c2c(C)sc(NC(C)=O)c2C(N)=O)cc1	2	-1	-5	i	-26	x	x
COc1ccc(/C(C)=N/OCC(=O)N=Nc2c(O)[nH]c3ccccc23)cc1	0	14*	-11	i	8	11*	3
NC(=O)c1c(NC(=O)Cn2nc(C(=O)O)c3ccccc3c2=O)sc2c1CCCC2	-1	10*	6	i	2	8	4
Cc1nc(NC(=O)c2cccc(-c3cc4ccccc4oc3=O)c2)ccc1Br	-4	24*	-5	i	-5	17*	12
CCOc1ccc(-c2nc3scc(-c4cccs4)c3c(=O)[nH]2)cc1	0	28*	4	i	-2	12*	2
CCC(=O)c1ccc(OCC(=O)OCC(=O)Nc2sccc2C(N)=O)cc1	-2	-2	-3	x	9	x	x
SMILES	Granule exo inh	MC4R barr agon	EBI2 block	Myeloid diff MLP	MC4R antagonist	MC4R barr ag	MOR-DOR barr ag
COc1cc(C(=O)NNC(=S)Nc2ccc(S(N)(=O)=O)cc2)cc(OC)c1OC	-8	0	8	i	7	x	x
C=CCNC(=O)/C(C#N)=C/c1cn(-c2ccccc2)nc1-c1cccs1	-5	33*	-1	i	12	9.1*	9
O=C(COc1ccc2c(c1)CCC2)NCc1ccc(Cl)cc1	-2	12*	10	i	8	4	7
CN1CCN(C(=O)c2ccc3c(c2)N(Cc2ccccc2F)C(=O)c2ccccc2S3=O)CC1 (centres undefined)	-2	1	-3	i	-1	x	x
O=C(CCCOc1ccc(Cl)cc1Cl)Nc1ccc(O)cc1C(=O)O	-5	5	4	i	-3	x	x
CCOc1cc(NC(=S)NCC(C)C)c(OCC)cc1NC(=O)c1cccs1	-1	15*	11	i	10	1	5
COc1ccc(-c2cc(NC(C)=O)c3ncc(-c4ccc(F)cc4)n3c2)cc1OC	15	22*	23	i	14	26*	6
C=CCc1ccc(O)c(-c2cc(CC=C)ccc2O)c1	13	9.7*	1	i	7	5	9
CCC[C@@H](CN1CCC[C@H]1CN1C(N)=NC[C@@H]1Cc1ccccc1)N1C[C@@H](Cc2ccccc2)N(CCc2ccc(Cl)c(Cl)c2)C1=N	-1	1	-4	i	18	x	x
CCCOc1ccc(F)cc1-c1cc(C(=O)Nc2ccc(C(C)C)cc2)[nH]n1	0	21*	30	i	8	5	4
C=CCC[C@H](Cc1ccc(F)cc1)C(=O)OC[C@H](Cc1c[nH]c2ccccc12)NC(=O)[C@@H](CC=C)CC(=O)N[C@@H](CO)Cc1ccccc1	-4	24*	11	i	8	15*	9
CCOc1ccc(NS(=O)(=O)c2ccc3c(c2)N(C(C)=O)CC3)cc1	-1	-1	-1	i	2	x	x
O=C(Nc1cccc(-c2nc3cccnc3s2)c1)C1c2ccccc2Oc2ccccc21	1	10*	-22	i	2	3	8
COc1ccc(C2CC(c3ccccc3)=NN2S(=O)(=O)c2ccccc2)cc1 (centres undefined)	7	0	-11	i	-7	x	x
Cc1cccc(OCC(=O)Nc2ccc3c4c(cccc24)CC3)c1C	-6	31*	-12	i	-1	2	4
CC(C)=CC(=O)Nc1ccc(S(=O)(=O)Nc2ccccn2)cc1	-2	1	-8	i	0	x	x
Cc1cc(C)n2nc(SCc3c(F)cccc3Cl)nc2n1	-12	0	-13	i	-2	x	x
O=C1CC(SC(=Nc2ccccc2)Nc2ccccc2)C(=O)N1c1ccc(Cl)c(Cl)c1 (centres undefined)	-1	9.7*	16	i	5	4	5
CN(C(=O)c1cc(COc2ccc(F)cc2Cl)on1)C1CCOC1 (centres undefined)	0	-1	-5	i	-2	x	x

High-throughput results: PubChem BioAssay, several laboratories
